From article PMC11812941 (CPT: Pharmacometrics & Systems Pharmacology, 2024)
Read-outs that look alike come from different tables or passages of the source.

What was measured:
[1] = cited from earlier work
[2] = Prevalence of serum antidrug antibodies in FILLY, OAKS and DERBY; assay type: in vivo, human; conditions: detectable at baseline or at any time during the study
[3] = system: patients with GA secondary to AMD (GA lesion area); conditions: phase III OAKS and DERBY combined, cited from earlier work
[4] = system: patients with GA secondary to AMD (GA lesion area); conditions: phase II FILLY, cited from earlier work
[5] = system: patients with GA secondary to AMD (GA lesion area, study eye); experiment: Dose-response model of GA lesion area, pooled FILLY, OAKS and DERBY data; assay type: in vivo, human; conditions: point estimate
Method in brief: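 Study eyes were randomized 2:2:1:1 to a 100 μL intravitreal injection of test compound 15 mg monthly or EOM, or sham monthly or EOM, for ≤24 months. GA lesion area was measured by fundus autofluorescence. A linear-with-time disease progression model with covariates was built from sham and untreated fellow eyes. Step-function drug effects per regimen were fitted in NONMEM.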

[6] = cited from earlier work; remark: listed apart in the source

pegcetacoplan
average exposure relative to reference body weight 70 kg ([1]; 5th percentile of body weight (53 kg), higher, 90% CI 1.16-1.23): 1.20 fold
average exposure relative to reference body weight 70 kg ([1]; 95th percentile of body weight (94 kg), lower, 90% CI 0.800-0.853): 0.827 fold
effective elimination half-life, median (interquartile range) ([1]; patients with paroxysmal nocturnal hemoglobinuria): 8.6 (6.9–11.0) days
clearance, predicted geometric mean ([1]; population PK model, 11 clinical studies, CV 30%): 0.36 L/day
prevalence of serum antidrug antibodies against the PEG moiety [2]: 67%
prevalence of serum antidrug antibodies against the peptide moiety [2]: 5%
reduction in GA lesion area growth compared with sham treatment ([3]; EOM): 24%
reduction in GA lesion area growth compared with sham treatment ([3]; monthly): 30%
reduction in GA lesion area growth compared with sham treatment ([4]; EOM): 20%
reduction in GA lesion area growth compared with sham treatment ([4]; monthly): 29%
model-predicted rate of disease progression (GA lesion growth rate) relative to sham ([5]; pegcetacoplan 15 mg intravitreal EOM, 95% CI 0.78, 0.87): 0.83 fold
model-predicted rate of disease progression (GA lesion growth rate) relative to sham ([5]; pegcetacoplan 15 mg intravitreal monthly, 95% CI 0.75, 0.84): 0.80 fold
model-predicted steady-state serum maximal concentration, geometric mean ([6]; patients with GA, 15 mg intravitreal EOM, CV 58.1%): 1.5 µg/mL
accumulation from first dose to steady-state, ratio of geometric mean exposure ([6]; serum or vitreous humor): 1.10–1.50
